TAAR1 agonist: agonists of human TAAR1. Q96RJ0. CHO RD-HGA16 TAAR1, Fluo-8 calcium fluorescence; vehicle wells 0%, saturating PEA agonist 100%. activation, % at 3 µM. actives 0.99% (n = 360,000). AID 624467;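 active = activation above the mean activation of all test compounds in the run plus 3 SD, cut at about 38% in these data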
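System: CHO RD-HGA16 cells carrying human TAAR1 plus Gα16; Incubation: 17-24 h seeding, 75 min 37 °C dye, 30 min RT; Measured by: Fluo-8 fluorescence, 5 s baseline then 140 s kinetic read; Control set: DMSO and PEA EC100; Replication: single well for each compound.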
GPR7 antag: antagonists of human GPR7 (neuropeptides B/W receptor 1); P48145; GPR7-expressing cells, fluorescence antagonist assay; inhibition, % at 4.4 µM; actives 1.1% (n = 290,000); AID 1861; in the data active = inhibition above about 16%, passing the limit was not always enough;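 note: cells stimulated with the agonist NPW; 0% = agonist with vehicle and 100% = vehicle without agonist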
CHO parental Ca: signal in parental CHO cells, OX1R antagonist counter-screen; parental CHO-K1, ATP-induced calcium, Fluo-8 fluorescence; inhibition, % at 5.6 µM; actives 0.63% (n = 330,000); AID 463079;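 active = inhibition above that plate's mean sample inhibition plus 3 SD, cut at about 26% in these data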;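 note: 0% = ATP-challenged DMSO wells and 100% = DMSO wells without ATP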
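Measured by: calcium-sensitive Fluo-8 fluorescence / Test system: CHO parental line / Controls: ATP-challenged DMSO wells low, unchallenged DMSO wells high / Measure: % inhibition / Compound: single nominal dose of 5.6 µM per compound / Replicates: single well per compound, no replicates / Reagent: ATP as calcium-mobilizing challenge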
TAAR1 antag: antagonists of human TAAR1. Q96RJ0. CHO RD-HGA16 TAAR1, Fluo-8 calcium fluorescence, antagonist. inhibition, % at 3 µM. actives 1.5% (n = 360,000);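 active = inhibition above a per-plate cutoff, the mean inhibition of test compounds on that plate plus 3 SD, cut at about 49% in these data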;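 note: 0% = DMSO plus EC80 beta-PEA response and 100% = DMSO alone without agonist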
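Assay system: CHO-derived RD-HGA16 cells stably expressing human TAAR1 plus Gα16. Timing: 140 s kinetic read after compound, 140 s after agonist. Technique: kinetic Fluo-8 calcium fluorescence measurement. Measure: % inhibition of agonist calcium response.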
OX1R antag-1: blocks the human orexin 1 receptor. inhibition, % at 5 µM. O43613. actives 0.43% (n = 330,000). AID 434989. CHO/OX1R cells, Fluo-8 calcium fluorescence, orexin A;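 active = inhibition above its plate's threshold, mean inhibition of all tested compounds on the plate plus 3 SD, cut at about 37% in these data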;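 note: 0% = orexin A challenge wells and 100% = SB-334867-A antagonist wells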
Target sequence (O43613 whole entry, looked up): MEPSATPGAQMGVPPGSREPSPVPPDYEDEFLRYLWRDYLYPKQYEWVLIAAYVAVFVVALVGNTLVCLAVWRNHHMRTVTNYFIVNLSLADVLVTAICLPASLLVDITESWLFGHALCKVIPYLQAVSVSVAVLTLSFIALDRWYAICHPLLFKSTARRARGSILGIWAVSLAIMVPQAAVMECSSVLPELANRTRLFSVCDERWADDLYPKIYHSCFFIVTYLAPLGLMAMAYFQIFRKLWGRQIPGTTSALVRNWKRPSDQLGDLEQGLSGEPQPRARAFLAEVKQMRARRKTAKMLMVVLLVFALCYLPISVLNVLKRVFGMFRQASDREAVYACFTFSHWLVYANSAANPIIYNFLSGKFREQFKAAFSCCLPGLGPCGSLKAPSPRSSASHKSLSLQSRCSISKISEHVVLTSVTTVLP
OX1R antag-2: antagonists of human orexin 1 receptor (OX1R); inhibition, % at 6.6 µM; actives 1.8% (n = 330,000); OX1R-expressing cells, FRET antagonist read-out; in the data active = inhibition mostly above about 38%, no sharp cut-off; inactive = mostly below about 40%;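 note: 0% = agonist challenge alone and 100% = reference antagonist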
OX1R HTRF conf: confirmation of human orexin 1 receptor antagonists, HTRF format; actives 49% (n = 1,800); shares compounds with OX1R antag-2; inhibition, % at 6.6 µM; AID 492964; OX1R-expressing cells, HTRF antagonist assay; in the data active = inhibition above about 55%;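 note: CHO cells expressing OX1R stimulated with orexin A at about EC80; 0% = agonist challenge alone and 100% = reference antagonist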
CHO-K1 HTRF cnt: signal in parental CHO-K1 cells, OX1R antagonist counter-screen. shares compounds with OX1R antag-2. HTRF counterscreen. inhibition, % at 6.6 µM. actives 48% (n = 1,800). AID 493232; in the data active = inhibition above about 17%;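 note: 0% = agonist challenge with vehicle and 100% = vehicle alone without agonist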
TAAR1 nonsel count: counter-screen for TAAR1 antagonists: nonselective antagonists. shares compounds with TAAR1 antag. AID 651780. inhibition, % at 3 µM. counterscreen cell line, calcium fluorescence, antagonist mode. actives 77% (n = 2,400); in the data active = inhibition above about 22%;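 note: CHO-Ga16 host cells stimulated with ATP at an EC80 level; 0% = agonist EC80 plus vehicle and 100% = vehicle without agonist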
TAAR1 ant conf: human TAAR1 antagonism, confirmed; shares compounds with TAAR1 antag; TAAR1-expressing cells, fluorescence antagonist read-out; inhibition, % at 3 µM; actives 40% (n = 2,400); in the data active = inhibition above about 49%;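 note: CHO-Ga16 host cells challenged with agonist PEA near its EC80; 0% = agonist at EC80 plus vehicle and 100% = vehicle with no agonist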
Ga16 nonsel ag: nonselective Ga16 agonism, counter-screen | shares compounds with TAAR1 antag | Ga16-expressing cells, calcium fluorescence, agonist counterscreen | activation, % at 3 µM | actives 18% (n = 2,400); in the data active = activation above about 12%;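 note: 0% = vehicle wells and 100% = saturating stimulus response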
TAAR1 ag count: activates human TAAR1 in antagonist counter-screen | activation, % at 3 µM | shares compounds with TAAR1 antag | actives 2% (n = 2,400) | hTAAR1 cell line, fluorescence activation, agonist mode | AID 651955; in the data active = activation above about 37%;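 note: CHO cells stably expressing TAAR1 with calcium dye readout; 0% = DMSO vehicle and 100% = full agonist response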
The depositor's hits bear a star; / = no result given; + = active, no number; ! = a repeat was not active. Only some compounds are listed: those with a hit (about 4.5% of all), similar ones and a draw of the others.

SMILES	TAAR1 agonist	GPR7 antag	CHO parental Ca	TAAR1 antag	OX1R antag-1	OX1R antag-2	OX1R HTRF conf	CHO-K1 HTRF cnt	others
O=C(C1CC(c2ccc(Cl)c(Cl)c2)=NO1)N1CCC2(CC1)OCCO2 (configuration not stated)	8	-6	-17	7	-25	2	/	/
OCCNc1c2c(nc3ccccc13)CCCC2	10	4	5	1	6	5	/	/
COc1ccccc1OP(=O)(Nc1ccc(Br)cc1)Oc1ccccc1OC	10	7	-11	78*	10	19	/	/	TAAR1 nonsel count=30*;TAAR1 ant conf=56*;Ga16 nonsel ag=7;TAAR1 ag count=7
Cn1c(=O)c2nncnc2n(C)c1=O	2	-10	-4	-13	-12	125*	45	75*
CCCCCCn1c(O)c(C(C)=NC)c(=O)[nH]c1=O	-2	-2	-15	-12	-7	11	/	/
Cc1ccsc1C(=O)C1CCCN(Cc2cc(C(C)C)n[nH]2)C1 (configuration not stated)	2	-4	-24	-13	-52	26	/	/
Fc1ccccc1CCNCc1cccc2ccccc12	8	9	-24	15	-28	6	/	/
CCOc1cc(CNCCc2c[nH]c3ccccc23)cc(Cl)c1OC	18	1	-17	21	-37	105*	17	3
O=P(Nc1ccccc1)(Nc1ccccc1)Oc1ccccc1	15	-3	-19	41	-20	14	/	/
CN1CCN(c2ccc([N+](=O)[O-])c3no[n+]([O-])c23)CC1	26	10	22	7	13	77*	74*	107*
CNc1ccc2nc3ccccc3[n+](C)c2c1	3	-8	6	-12	-8	94*	66*	145*
C#CCNc1ccncc1S(=O)(=O)NC(=O)NC(C)C	3	-12	-9	11	-16	14	/	/
Cc1nc2c(=O)n(C)c(=O)nc-2n(C)n1	11	-15	-8	8	2	+	84*	100*
COc1ccc(C2=CC(c3ccc4c(c3)OCO4)c3c(c4ccccc4oc3=O)O2)cc1OC (configuration not stated)	2	/	/	-12	/	/	/	/
Cc1cccc(OP(=O)(NCc2ccccc2)Oc2cccc(C)c2)c1	7	2	2	80*	-37	40	/	/	TAAR1 nonsel count=34*;TAAR1 ant conf=78*;Ga16 nonsel ag=13*;TAAR1 ag count=23
C=C1C(=O)O[C@@H]2C[C@@H](C)[C@@H]3C4OC4C(=O)[C@@]3(C)[C@@H](O)[C@H]12 (some centres not stated)	5	/	-18	5	-25	29	/	/
Cn1c(O)c(N=Nc2ccc(S(=O)(=O)N3CCOCC3)cc2)c(=O)n(C)c1=O	2	-1	-10	-4	3	86*	50	74*
CC[C@@H](CO)NC(=O)[C@@H]1C=C2c3cccc4c3c(cn4C)C[C@H]2N(C)C1	3	-6	0	-25	1	84*!	20	19*
Cn1c(O)c(Cc2cccc(Cl)c2Cl)c(=O)n(C)c1=O	0	-2	-5	2	-5	4	/	/
O=c1[nH]c(O)c(N=Nc2cc([N+](=O)[O-])ccc2O)c(=O)[nH]1	3	1	4	18	-5	+	71*	93*
N#CC(C#N)=NNc1ccc(S(N)(=O)=O)cc1	-1	-5	-4	-4	-4	84*	19	-1
CN1CC=C2C(C#N)=C(N)C(C#N)(C#N)C(c3ccncc3)C2C1 (configuration not stated)	/	-10	1	/	-2	102*	18	24*
O=C(COc1ccc2c3c(c(=O)oc2c1)CCC3)N1C[C@H]2C[C@@H](C1)c1cccc(=O)n1C2	1	-13	-12	-25	-6	10	/	/
CCOC(=O)c1c(N)n(CCCOC(=O)c2ccco2)c2nc3ccccc3nc12	5	-6	-6	6	-11	83*	36	22*
c1ccc(-c2nc3ccccc3nc2-c2ccc(CN3CCC(n4nnc5ccccc54)CC3)cc2)cc1	1	/	/	51*	/	/	/	/	TAAR1 nonsel count=16;TAAR1 ant conf=32;Ga16 nonsel ag=0;TAAR1 ag count=-2
SMILES	TAAR1 agonist	GPR7 antag	CHO parental Ca	TAAR1 antag	OX1R antag-1	OX1R antag-2	OX1R HTRF conf	CHO-K1 HTRF cnt	others
O=[N+]([O-])c1ccc(N2CCCC2)c2ncccc12	-3	-4	-15	-29	4	51	/	/
CCCCCn1c(=O)c(C(=O)Nc2ccccc2S(N)(=O)=O)c(O)c2ccccc21	4	-3	-25	-7	-25	35	/	/
Cc1ccc(N2C(=O)NC(=O)/C(=C\C=C\c3ccco3)C2=O)cc1	33	-6	-8	39	-5	10	/	/
O=C1NC(=O)N(c2ccc3c(c2)OCO3)C(=O)/C1=C/c1ccc(N2CCCC2)o1	5	4	2	9	-2	92*	46	75*
CCn1nc(-c2ccccc2)nc2c(=O)n(C)c(=O)nc1-2	/	-11	-7	/	-14	+	102*	95*
CCN(CC)C(=O)Cn1cc(/C=C2\C(=O)NC(=O)N(c3ccccc3F)C2=O)c2ccccc21	1	-28	-2	17	-25	10	/	/
O=C1C(=O)c2ccccc2-c2ccccc21	6	5	-18	-4	4	106*	61*	29*
COc1ccc(C(CC(=O)N2CCC3(CC2)OCCO3)NS(=O)(=O)c2ccc(C)cc2)cc1 (configuration not stated)	11	-2	-24	-12	-10	11	/	/
O=C1C(=O)c2cccc3cccc1c23	7	2	-7	-7	-2	101*	31	42*
CCOC(=O)c1ccccc1NC(=O)c1c(O)[nH]c(=S)[nH]c1=O	1	/	12	-1	-20	20	/	/
